# Only some compounds are listed: those with a hit (about 1.9% of all), similar ones and a draw of the others.
# VIM-2 inh: blocks Pseudomonas aeruginosa VIM-2 metallo-beta-lactamase; actives 0.89% (n = 290,000); purified VIM-2, nitrocefin hydrolysis, epi-absorbance fluorescence; AID 1527; inhibition, % at 5.6 µM;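 active = inhibition above the mean of all tested compounds plus 3 SD, cutoff set per screening run, cut at about 7.5% in these data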;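 also: red hydrolysis product quenches plate fluorescence so inhibitors raise well fluorescence; 0% = enzyme with DMSO and 100% = DMSO without enzyme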
# FID counter: fluorescent intercalator displacement, NS3 helicase counter-screen; DNA fluorescent intercalator displacement, fluorescence; inhibition, % at 7.9 µM; actives 0.17% (n = 290,000); AID 1845; in the data active = inhibition above about 37%;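 also: 0% = vehicle and 100% = reference compound; higher means more ethidium bromide displaced from hairpin DNA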
# NS3 helicase inh: HCV NS3 helicase inhibition; actives 0.56% (n = 290,000); AID 1800; NS3 helicase DNA unwinding, Cy5 molecular beacon fluorescence; inhibition, % at 10.9 µM;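 active = inhibition above the mean of all tested compounds plus 3 SD, set per campaign, cut at about 35% in these data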;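 also: 0% = DMSO wells and 100% = thioflavine S control wells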
#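 Measured by: Cy5 fluorescence, 0 and 60 min reads / Assay system: NS3 helicase fragment of HCV / Control set: low DMSO, high thioflavine S at 110 µM / Times: 1 h reaction at 25 °C, ATP-initiated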
# IMP-1 inh-1: blocks Pseudomonas aeruginosa IMP-1 metallo-beta-lactamase; inhibition, % at 5.6 µM; purified IMP-1, nitrocefin hydrolysis, epi-absorbance fluorescence; AID 1556; actives 0.45% (n = 290,000);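 active = inhibition above the mean plus 3 SD of all compounds in the same screening run, cut at about 4.5% in these data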;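 also: 0% = IMP-1 with DMSO and 100% = DMSO wells lacking enzyme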
#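 System: purified IMP-1 / Input: IMP-1 dispensed at 0.2 nM / Medium: 50 mM HEPES pH 7.1, 50 µM ZnSO4, 0.05% Brij 35 / Timing: 15 min enzyme–compound preincubation, then 25 min nitrocefin reaction, 25 °C / Technique: plate fluorescence quenching by hydrolysis product, ex 480/em 530 nm / Repeats: singlicate testing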
# IMP-1 inh-2: blocks IMP-1 metallo-beta-lactamase in VIM-2 selectivity screen; shares compounds with VIM-2 inh; purified IMP-1, nitrocefin hydrolysis, epi-absorbance fluorescence; inhibition, % at 5.6 µM; 1,300 tested, under 10 active; AID 1856; call rule not given here;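 also: 0% = enzyme with vehicle and 100% = vehicle without enzyme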
# VIM-2 FRET inh: VIM-2 FRET inhibition, artifact counter-screen; shares compounds with VIM-2 inh; purified VIM-2, CCF2 FRET substrate hydrolysis; inhibition, % at 5.6 µM; actives 23% (n = 1,300); AID 1857;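 active = inhibition above the mean of all tested compounds plus 3 SD, cut at about 19% in these data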;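 also: 0% = VIM-2 plus DMSO and 100% = no enzyme wells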
# TEM-1 counter: selectivity counter-screen for VIM-2 inhibitors: E. coli TEM-1 inhibitors. shares compounds with VIM-2 inh. Purified TEM-1, nitrocefin hydrolysis, epi-absorbance fluorescence. inhibition, % at 5.6 µM. actives 3% (n = 1,300). AID 1866;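 active = inhibition above that campaign's mean inhibition plus 3 SD, cut at about 0.46% in these data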;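 also: 0% = TEM-1 with DMSO and 100% = TEM-1 with 100 µM potassium clavulanate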
# Target sequence (P62593 whole entry, looked up): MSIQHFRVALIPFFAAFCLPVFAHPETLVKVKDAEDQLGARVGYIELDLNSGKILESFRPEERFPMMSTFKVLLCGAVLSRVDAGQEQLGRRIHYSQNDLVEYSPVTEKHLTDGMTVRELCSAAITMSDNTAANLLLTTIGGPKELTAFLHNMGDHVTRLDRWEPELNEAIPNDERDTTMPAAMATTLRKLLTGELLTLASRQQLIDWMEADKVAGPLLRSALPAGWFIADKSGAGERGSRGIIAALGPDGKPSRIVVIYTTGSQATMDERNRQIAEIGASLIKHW
# VIM-2 inh conf: confirmation of P. aeruginosa VIM-2 metallo-beta-lactamase inhibitors. shares compounds with VIM-2 inh. purified VIM-2, nitrocefin hydrolysis, epi-absorbance. inhibition, % at 5.6 µM. actives 96% (n = 1,300);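 active = inhibition of the VIM-2 beta-lactamase enzyme above about 11% from the earlier first-round screen, limit read from the data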;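 also: 0% = VIM-2 with DMSO and 100% = buffer wells without enzyme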
# The depositor's hits bear a star; nt = no result shown.
SMILES,VIM-2 inh,FID counter,NS3 helicase inh,IMP-1 inh-1,IMP-1 inh-2,VIM-2 FRET inh,TEM-1 counter,VIM-2 inh conf
CN(C(=O)Cc1noc2ccccc12)c1ccccc1,-3,2,-7,0,nt,nt,nt,nt
Cc1c(Br)cc(C(=O)OC2CCN(C)CC2)c(C)c1C,13*,25,-54,0,-1,2,-5,17*
CC1=NN(c2ccccc2)C(=O)/C1=C/C=C/c1ccccc1,-3,1,9,0,nt,nt,nt,nt
CCCCCCn1cc(C(=O)O)c(=O)c2cc(F)c(N3CCN(C)CC3)cc21,16*,-5,-3,2,-1,7,-1,19*
CC(=C/C(=O)O)/C=C/c1ccc([N+](=O)[O-])cc1,14*,-13,12,-3,-3,0,-5,7
Cn1c2ccccc2c2nnc(SCC(=O)Nc3cccc(O)c3)nc21,20*,-9,10,-2,-2,3,-8,27*
CN(C)CCN(Cc1ccco1)C(=O)c1cc2c(Cl)nc3ccccc3c2s1,13*,7,-12,-1,-2,0,-4,36*
CC(C)(C)CC(C)(C)NCC(=O)Nc1c2c(nc3ccccc13)CCC2,-4,13,3,-3,nt,nt,nt,nt
CC(=O)OCCN1CCN(C(=O)CN2C(=O)NC(c3ccccc3)(c3ccccc3)C2=O)CC1,1,-39,4,-1,nt,nt,nt,nt
C=CCN(C(=O)c1cccc(S(=O)(=O)N2CCN(C)CC2)c1)c1nc(-c2ccccc2)cs1,-1,12,-14,-3,nt,nt,nt,nt
COc1cc(Nc2c3c(nc4ccccc24)CCCC3)cc(OC)c1OC,1,8,-8,-2,nt,nt,nt,nt
Nc1nc(SCC(=O)N2CCCC2)[nH]c(=O)c1NC(=O)c1cccs1,-3,-14,7,-1,nt,nt,nt,nt
c1ccc2c(c1)oc1c(NCCCn3ccnc3)ncnc12,56*,7,11,-1,-4,-7,-7,60*
Cc1ccc(C(=O)/C=C/c2c[nH]c3ccccc23)cc1,0,-3,-7,-4,nt,nt,nt,nt
COc1ccc(/C=C2\SC(=S)N(CCCC(=O)N3CCN(C)CC3)C2=O)cc1,15*,13,-51,0,-2,0,-7,27*
CCCCn1c2ccc(C)cc2c2nnc(SCCN3CCCCC3)nc21,22*,0,-53,-3,-3,8,-8,33*
CCN(CC)CCNc1ccc(CO)c2sc3ccccc3c(=O)c12,24*,19,11,-3,1,-1,-8,35*
Cc1cc(NCCCn2ccnc2)n2nc(-c3ccc(Cl)cc3)cc2n1,38*,25,7,-2,-3,-23,-5,47*
O=C(COC(=O)C1=COCCO1)Nc1ccc(OC(F)F)cc1,0,-1,-3,-2,nt,nt,nt,nt
O=C(COc1cc2oc(=O)c3c(c2cc1Cl)CCCC3)NCc1cccnc1,6,-27,3,-2,nt,nt,nt,nt
Cc1nc2ccccc2c2oc(C(=O)N3CCN(C4CCCCC4)CC3)cc12,19*,9,20,-3,-2,4,-6,38*
CC1=C(C(=O)O)N2C(=O)C(NC(=O)c3nn(C)cc3[N+](=O)[O-])C2SC1 (configuration not stated),15*,8,5,0,-3,33*,-5,21*
O=c1[nH]c(SCc2n[nH]c(=S)n2-c2ccccc2)nc2ccccc12,28*,-12,-10,-3,-1,55*,0,40*
Brc1ccc(-c2ccc(CNCc3ccccn3)o2)cc1,39*,10,-31,0,-4,-15,-6,50*
Cc1cc(C)c2c(c1)c1nnc(SCCN3CCCCC3)nc1n2C,23*,5,5,1,-3,1,-6,33*
CC[n+]1c(/C=C/N(C)c2ccccc2)oc2ccc(Cl)cc21,1,1,18,-4,nt,nt,nt,nt
Cc1cc(OCC(=O)N2CCC[C@@H]2C(=O)O)c2c(C)c(C)c(=O)oc2c1,27*,-10,11,-3,-3,51*,-5,33*
CC(C)N(C(=O)CN1CCC(c2nc3ccccc3[nH]2)CC1)C(C)C,-2,1,3,-2,nt,nt,nt,nt
